Test results published in ChEMBL document CHEMBL5346886 (Eur J Med Chem, 2023).
pEC50: −log10 of the molar value. Active and inactive are the calls of the source. The rule behind the calls is not given here.

How the values were obtained:
Murine hepatitis virus [1] = assay: Antiviral activity against Murine hepatitis virus-A59 infected in mouse L929 cells assessed as reduction in viral copy pre-infected with cell for 1 hrs followed by compound addition and measured after 48 hrs by RT-qPCR analysis; type: functional, organism-based; settings: Murine coronavirus
Method in brief: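 L929 cells in DMEM with 10% FBS were washed serum-free at 80% confluence and infected with MHV-A59 at MOI 0.01 for 1 h at 37 °C. Compounds were added at 0.1–100 μmol/L, with DMSO as blank control. After 48 h at 37 °C, the viral M gene in supernatant was measured by qRT-PCR. Percent inhibition was derived from copy number and EC50 from curve fitting.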

Murine hepatitis virus [2] = assay: Potency index, ratio of GS-441524 EC50 to test compound EC50 for antiviral activity against Murine hepatitis virus-A59 infected in mouse L929 cells assessed as reduction in viral copy pre-infected with cell for 1 hrs followed by compound addition and measured after 48 hrs by RT-qPCR analysis; type: functional
[3] = Stability in human plasma assessed as half-life; type: ADME, cell-free
[4] = Drug metabolism in Sprague-Dawley rat assessed as hydrolysis-mediated GS-441524 metabolite formation at 5 mg/kg, iv administered as single dose and measured after 24 hrs by LC-MS/MS analysis; type: ADME, organism-based; settings: in vivo
[5] = Drug distribution in BALB/c mouse plasma assessed as hydrolyzed ibuprofen metabolite at 200 mg/kg, po administered as single dose and measured after 1 hrs by LC-MS/MS analysis; type: ADME, organism-based; settings: in vivo
Murine hepatitis virus [6] = assay: Antiviral activity against murine hepatitis virus-A59 infected in BALB/c mouse assessed as inhibition of viral titer in lungs at 200 mg/kg, po administered once daily one hour post infection and measured after 3 days by qRT-PCR analysis; type: functional, organism-based; settings: time 3.0 day
Method in brief: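 SPF male BALB/c mice aged 3–4 weeks were put under isoflurane and inoculated intranasally with 30 μL MHV-A59 (TCID50 = 10−7.125/100 μL) in PBS. Oral dosing once daily in 15% Cremophor EL/82.5% PBS/2.5% DMSO started at 1 hpi and ran for four days; groups had 12 mice. At 3 dpi, 4 mice per group were killed and lung and liver M-gene copies measured by qRT-PCR.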

Murine hepatitis virus [7] = assay: Antiviral activity against murine hepatitis virus-A59 infected in BALB/c mouse assessed as reduction in IFN-gamma production in liver at 10 to 100 mg/kg, po administered once daily one hour post infection and measured after 3 days by ELISA analysis; type: functional, organism-based; settings: dose 10-100 mg/kg, time 3.0 day
Method in brief: (§1)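 MHV-A59 was inoculated intranasally into male BALB/c mice (30 μL, TCID50 = 10−7.125/100 μL), with oral dosing once daily from 1 hpi for four days. At 3 dpi, 0.1 g lung or liver from 4 mice per group was homogenized in 0.9 mL water at 4 °C and centrifuged. Supernatant IFN-β was read by ELISA; TNF-α, IFN-γ, IL-1β, IL-6 and CXCL10 by multi-analyte kit, with OD 450 nm against standards.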

Murine hepatitis virus [8] = assay: Antiviral activity against murine hepatitis virus-A59 infected in BALB/c mouse assessed as reduction in IL-1beta production in lungs at 200 mg/kg, po administered once daily one hour post infection and measured after 3 days by ELISA analysis; type: functional, organism-based; settings: time 3.0 day; method in brief: as §1
Murine hepatitis virus [9] = assay: Antiviral activity against murine hepatitis virus-A59 infected in BALB/c mouse assessed as reduction in IL-6 production in lungs at 200 mg/kg, po administered once daily one hour post infection and measured after 3 days by ELISA analysis; type: functional, organism-based; settings: time 3.0 day; method in brief: as §1
Murine hepatitis virus [10] = assay: Antiviral activity against murine hepatitis virus-A59 infected in BALB/c mouse assessed as reduction in CXCL10 production in lungs at 200 mg/kg, po administered once daily one hour post infection and measured after 3 days by ELISA analysis; type: functional, organism-based; settings: time 3.0 day; method in brief: as §1
Murine hepatitis virus [11] = assay: Antiviral activity against murine hepatitis virus-A59 infected in BALB/c mouse assessed as alleviation of interstitial pneumonia in lungs at 200 mg/kg, po administered once daily one hour post infection and measured after 3 days by H&E staining based analysis; type: functional, organism-based; settings: time 3.0 day
Method in brief: (§2)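 In male BALB/c mice (3–4 weeks), MHV-A59 was given intranasally (30 μL, TCID50 = 10−7.125/100 μL). Oral dosing once daily in a Cremophor EL/PBS/DMSO vehicle began at 1 hpi and lasted four days. At 3 dpi, lungs and livers from 4 mice per group were fixed in zinc formalin and paraffin-embedded. Sections of about 4 μm were stained with H&E and examined at 200× and 400×.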

Murine hepatitis virus [12] = assay: Antiviral activity against murine hepatitis virus-A59 infected in BALB/c mouse assessed as alleviation of lymphocytes infiltration in lungs at 200 mg/kg, po administered once daily one hour post infection and measured after 3 days by H&E staining based analysis; type: functional, organism-based; settings: time 3.0 day; method in brief: as §2
Murine hepatitis virus [13] = assay: Antiviral activity against murine hepatitis virus-A59 infected in BALB/c mouse assessed as alleviation of necrotic debris in lungs at 200 mg/kg, po administered once daily one hour post infection and measured after 3 days by H&E staining based analysis; type: functional, organism-based; settings: time 3.0 day; method in brief: as §2
Murine hepatitis virus [14] = assay: Antiviral activity against murine hepatitis virus-A59 infected in BALB/c mouse assessed as remission of hepatocyte necrosis at 200 mg/kg, po administered once daily one hour post infection and measured after 3 days by H&E staining based analysis; type: functional, organism-based; settings: time 3.0 day; method in brief: as §2
Murine hepatitis virus [15] = assay: Antiviral activity against murine hepatitis virus-A59 infected in BALB/c mouse assessed as reduction in mortality at 10 to 200 mg/kg, po administered once daily one hour post infection and measured after 23 days; type: functional, organism-based; settings: dose 10-200 mg/kg, time 23.0 day
Method in brief: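 After intranasal MHV-A59 inoculation (30 μL, TCID50 = 10−7.125/100 μL), 3–4-week-old male BALB/c mice received oral drug or vehicle once daily from 1 hpi for four days, 12 per group. The remaining mice were monitored daily for body weight, clinical signs and death until 23 dpi; survival curves were plotted.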

Murine hepatitis virus [16] = assay: Antiviral activity against murine hepatitis virus-A59 infected in BALB/c mouse assessed as survival rate at 10 mg/kg, po administered once daily one hour post infection and measured after 23 days relative to control; type: functional; settings: Murine coronavirus, A59, 552 h, time 23 day
Method in brief: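 Male SPF BALB/c mice (3–4 weeks) were anaesthetised with isoflurane and given 30 μL MHV-A59 intranasally (TCID50 = 10−7.125/100 μL) in PBS. Oral dosing once daily in 15% Cremophor EL/82.5% PBS/2.5% DMSO began at 1 hpi and ran for four days, at 10, 50 or 200 mg/kg. There were 12 mice per group, with 4 culled at 3 dpi. Body weight, clinical signs and death were recorded daily to 23 days.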

[17] = Toxicity in BALB/c mouse infected with murine hepatitis virus-A59 assessed as effect on survival at 50 to 200 mg/kg, po administered once daily one hour post infection and measured after 23 days; settings: in vivo, 552 h

For `CC(C)Cc1ccc(C(C)C(=O)OC[C@H]2O[C@@](C#N)(c3ccc4c(N)ncnn34)[C@H](O)[C@@H]2O)cc1` (some centres not stated), the pEC50 (Murine hepatitis virus [1]) was 5.94, the “Ratio EC50” value (Murine hepatitis virus [2]) was 8 and the t1/2 [3] was 4.4173 h. For the same molecule, the Drug metabolism [4] was “Metabolite_Detected”, the Drug uptake [5] was “Active” and the Activity (Murine hepatitis virus [6]) was “Active”. The Activity (Murine hepatitis virus [7]) was “Active”, the Activity (Murine hepatitis virus [8]) was “Active” and the Activity (Murine hepatitis virus [9]) was “Active”. For the same molecule, the Activity (Murine hepatitis virus [10]) was “Active”, the Activity (Murine hepatitis virus [11]) was “Active” and the Activity (Murine hepatitis virus [12]) was “Active”. The Activity (Murine hepatitis virus [13]) was “Active”, the Activity (Murine hepatitis virus [14]) was “Active” and the Activity (Murine hepatitis virus [15]) was “Active”. The survival at 10 mg/kg (Murine hepatitis virus [16]) was 100% and the Activity [17] was “Toxic”.
